HKDC1 inh – HKDC1 (human) hexokinase inhibition; Q2TB90; recombinant HKDC1, G6PDH/diaphorase resazurin coupled fluorescence; inhibition, % at 20 µM; 0.16% of 340,000 active;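 active = inhibition above about 35% when tested at 20 µM, limit read from the data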
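Material: recombinant HKDC1 hexokinase; Amount: HKDC1 at 5 µg/mL; Medium: Tris pH 8.0 buffer with MgCl2, Tween-20, BSA, BME; Schedule: 90 min reaction incubation at room temperature, dark; Technique: coupled resazurin fluorescence, excitation 525 nm, emission 613 nm.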
Neddyl block – blocks human cullin neddylation; P61081+Q13564; TR-FRET cullin neddylation, biochemical; inhibition, % at 25 µM; 0.58% of 360,000 active; AID 651699; in the data active = inhibition above about 36%
Target sequence (P61081 whole entry, looked up): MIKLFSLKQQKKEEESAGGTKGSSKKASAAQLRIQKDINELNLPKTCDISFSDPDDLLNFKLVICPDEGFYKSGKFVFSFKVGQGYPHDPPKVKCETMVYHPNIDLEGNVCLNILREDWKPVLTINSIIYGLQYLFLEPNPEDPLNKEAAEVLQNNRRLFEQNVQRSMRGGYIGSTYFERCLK
Target sequence (Q13564 whole entry, looked up): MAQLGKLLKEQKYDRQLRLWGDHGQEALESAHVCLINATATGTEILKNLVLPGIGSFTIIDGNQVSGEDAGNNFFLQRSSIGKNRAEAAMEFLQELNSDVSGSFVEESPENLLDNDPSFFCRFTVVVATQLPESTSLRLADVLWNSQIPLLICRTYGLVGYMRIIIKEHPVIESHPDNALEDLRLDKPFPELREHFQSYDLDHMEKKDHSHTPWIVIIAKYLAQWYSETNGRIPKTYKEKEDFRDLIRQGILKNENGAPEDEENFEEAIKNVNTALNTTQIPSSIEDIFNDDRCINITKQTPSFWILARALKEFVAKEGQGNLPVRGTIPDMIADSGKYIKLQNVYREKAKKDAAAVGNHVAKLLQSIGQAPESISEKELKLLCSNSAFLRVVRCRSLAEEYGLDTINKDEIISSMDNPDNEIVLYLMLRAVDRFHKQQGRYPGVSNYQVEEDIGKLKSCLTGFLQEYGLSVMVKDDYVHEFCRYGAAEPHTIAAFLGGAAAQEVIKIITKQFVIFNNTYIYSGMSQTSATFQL
PfM18AAP inh – blocks P. falciparum M18 aspartyl aminopeptidase | 1.2% of 290,000 active | AID 1822 | inhibition, % at 7.35 µM | recombinant PfM18AAP, H-Glu-NHMec fluorogenic cleavage;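 active = inhibition above the campaign mean inhibition over all tested compounds plus 3 SD, cut at about 28% in these data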
PfGluPho inh – PfG6PD (Plasmodium falciparum) enzyme inhibition. PfGluPho enzyme, NADPH resazurin-diaphorase fluorescence. inhibition, % at 20 µM. 0.78% of 350,000 active;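 active = inhibition reaching at least a set limit at 20 µM in the primary screen, cut at about 59% in these data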
Hits are given with their value; . = inactive; / = not tested or not shown; ! = not confirmed by another sample. Most compounds without a hit are left out; they make up all but 2.2% or so of the library.

SMILES	HKDC1 inh	Neddyl block	PfM18AAP inh	PfGluPho inh
CC1(C(=O)NS(=O)(=O)c2ccccc2Cl)CCN1C(=O)C1CCCCC1 (stereo unspecified)	/	.	/	/
COc1ccccc1Nc1nnc(SCC2CCCCO2)s1 (stereo unspecified)	.	.	.	.
O=C(Nc1ccc(C(=O)O)cc1)/C(=C\c1ccco1)NC(=O)c1ccccc1Cl	.	.	30	.
CCN(CC(=O)NCc1cccs1)C(=O)/C=C/c1cccc(OC)c1OC	.	45.6	/	.
COc1ccc(-c2nn(-c3ccccc3)cc2CNCc2cccnc2)c(F)c1	.	.	.	.
CN(C)S(=O)(=O)n1cnc([C@@H]2[C@@H]3C(=O)OC[C@@H]3C[C@]23N=CN(Cc2ccccc2)C3=O)c1	.	.	/	.
CC1(C)CC(=O)C(C(c2ccc(Br)cc2)C2C(=O)CC(C)(C)CC2=O)C(=O)C1	.	.	.	.
O=C(N/N=C/c1ccc[nH]1)c1ccc(COc2cccc3cccnc23)cc1	.	49	.	.
COC(=O)C1=C(C)NC2=C(C(=O)CC(C)(C)C2)C1c1ccccn1 (stereo unspecified)	.	/	.	.
CCCC(NS(=O)(=O)c1ccc(-c2ccc(=O)[nH]n2)s1)c1cccs1 (stereo unspecified)	.	.	.	.
CCOC(=O)c1cnc(Nc2nc3ccccc3o2)nc1CN1CCN(C)CC1	.	.	61	.
Cc1ccc2nc(NNC(=O)c3ccc(S(=O)(=O)N4CCc5ccccc5C4)cc3)sc2c1	.	.	.	.
O=S(=O)(Nc1nc2ccccc2nc1Cl)c1ccc(Cl)cc1	.	.	.	.
CC(CNc1nc2ccc(Cl)cc2n2cnnc12)c1ccccc1 (stereo unspecified)	.	.	.	.
c1ccc2c(C3=NNC(=NC4CC4)SC3)c[nH]c2c1	.	.	32	.
Cc1cnc(NC(=O)CC2OC(=O)c3ccccc32)s1 (stereo unspecified)	.	.	/	.
O=C(COc1ccc(Cl)cc1)Nc1nnc(S(=O)(=O)N2CCCCCC2)s1	.	.	.	.
CC(C)C(OC(=O)CN1C(=O)c2ccccc2C1=O)C(=O)NC1CCCC1 (stereo unspecified)	.	.	.	.
CC1CCCN(C(=O)CCNC(=O)Cn2cnc3ccccc3c2=O)C1 (stereo unspecified)	.	.	.	.
CCN(CC)S(=O)(=O)c1ccc2c3c(cccc13)C(=O)N2	.	48.5	.	.
c1ccc(Nc2nc(CSc3ncn[nH]3)cs2)cc1	.	.	60	.
CCOc1ccc(C2C(C(=O)OC)=CN(C(C)c3ccccc3)C=C2C(=O)OC)cc1 (stereo unspecified)	.	/	.	.
CC(C)c1cccc(-c2csc(C(C)(O)c3ccc(F)c(F)c3)n2)c1 (stereo unspecified)	/	.	/	/
Cc1cc(Br)c(OCc2ccc(C(=O)N/N=C/c3ccc[nH]3)cc2)c(Br)c1	.	41	/	.
Cc1occc1C(=O)NNC(=O)c1ccc(S(=O)(=O)N(C)C)cc1	.	.	/	.
SMILES	HKDC1 inh	Neddyl block	PfM18AAP inh	PfGluPho inh
COc1ccccc1-c1ncn(Cc2cccc(-c3ccccc3)c2)c1-c1ccco1	/	.	/	/
CCN(CC)CCOC(=O)c1ccc(N/C=C(/C#N)c2nc(-c3ccc(OC)c(OC)c3)cs2)cc1	.	64	.	.
CCN(CC)Cc1c(C)[nH]c2ccc(NC(C)=O)cc2c1=O	/	.	/	.
CN(C)c1ccc(/C=N/N2C(=N)N(c3ccccc3)C(=S)C2=Nc2ccccc2)cc1	/	/	.	/
C=CCN(CC=C)Cc1cc(=O)oc2ccc3ccccc3c12	/	.	/	/
O=C1CC(c2ccco2)CC(O)=C1C=NCC1NCCc2ccccc21 (stereo unspecified)	.	.	29	.
CCCOc1ccc(C(=O)NNC(=S)NC(=O)c2ccco2)cc1	.	59	.	.
Cc1nc2c(c3c1[nH]c1ccccc13)C(=O)CC(C)(C)C2	.	46	.	.
CCOC(=O)c1c(-c2cc(OC)c(OC)c(OC)c2)csc1NC(=O)c1ccccc1	/	.	/	.
COC(=O)/C(=N/Nc1cccc(C)c1)N1CCCc2ccccc21	.	.	.	.
O=C(N/N=C/c1ccc2c(c1)OCO2)c1cc(-c2ccc(F)cc2)nc2ccccc12	.	/	.	.
CC(=O)c1ccc(NC(=O)CC2Nc3cccc4cccc(c34)NC2=O)cc1 (stereo unspecified)	.	.	29	.
O=Cc1ccccc1-c1cn(CCCOCc2ccccc2)nn1	.	.	.	.
Oc1ccc(CCc2n[nH]c(=S)n2-c2ccc(F)cc2)cc1	.	.	29	.
Cc1nn(-c2ccccc2)c2c1C(c1ccc(O)c(O)c1)N1C(=N2)C(Nc2ccccc2)=Nc2ccccc21 (stereo unspecified)	.	.	34	.
N=c1c(C(=O)NCCN2CCOCC2)cc2c(=O)n3ccccc3nc2n1Cc1ccc(F)cc1	.	73	.	.
O=C(Nc1ccccc1)c1cccc(N2C(=O)C3C4CC(C(Br)C4Br)C3C2=O)c1 (stereo unspecified)	.	.	.	.
O=C1C(Cl)=C(Nc2ccccc2O)C(=O)N1c1ccccc1	.	.	46	.
CC(Oc1ccc2c(-c3ccccc3)cc(=O)oc2c1)C(=O)N1CCOCC1 (stereo unspecified)	.	.	/	.
Cn1c(SCC(=O)N/N=C/C=C\c2ccco2)nc2ccccc21	.	.	.	62
CCOc1ccccc1Nc1nnc(SCC(=O)Nc2nc(-c3ccc(OC)cc3)cs2)s1	.	.	.	.
CCN(CC)CCNC(=O)c1cc2c(=O)n(C)c3ccccc3c2n1C	.	39.2	.	.
CN(C(=O)CSc1nc(-c2cccs2)nc2ccccc12)C1CCS(=O)(=O)C1 (stereo unspecified)	.	.	/	.
COc1ccc(C2(c3ccc(OC)cc3)NC(=O)N(CC(=O)NC3CCS(=O)(=O)C3)C2=O)cc1 (stereo unspecified)	.	.	/	.
CC1(C)Cc2nc3sc(C(=O)NCCO)c(N)c3cc2CO1	.	.	31	.
SMILES	HKDC1 inh	Neddyl block	PfM18AAP inh	PfGluPho inh
CCC(=O)NNc1nc2c(C)cc(C)cc2s1	.	.	58	.
CCNc1nc(=S)nc(NCc2ccccc2)[nH]1	/	/	.	/
CC(=O)Nc1ccc(NC(=O)C2CCN(C(=O)c3cccs3)CC2)cc1	.	.	.	.
O=C(c1coc(=O)c(Br)c1)N1CCCc2ccccc21	.	38.3	.	.
NS(=O)(=O)c1ccc(NC(=O)c2ccc(S(=O)(=O)N3CCCCCC3)cc2)cc1	.	.	/	.
S=c1nc(-c2ccccc2)n(-c2ccccc2)[nH]1	.	.	30	.
Oc1ccc(C2CNCCc3c2cc(O)c(O)c3Cl)cc1 (stereo unspecified)	.	50!	/	.
COc1ccc2nc(NC(=O)CSCC(=O)Nc3cc(C)on3)sc2c1	.	.	/	.
Cc1ccc(S(=O)(=O)N2CCCCC2)cc1NC(=O)c1cnccn1	.	.	/	.
Cc1nnc(SCC(=O)NNC(=O)c2ccccc2)n1N	.	.	/	.
Nc1cccc2c(O)cccc12	.	44	/	.
O=C(Nc1sc2c(c1C(=O)NCCO)CCCC2)c1ccco1	.	40	.	.
Cc1cc(SCCC(=O)O)nc2ccccc12	.	.	30	.
O=C(COc1ccc(Cl)cc1)NNC(=O)CSc1nncs1	.	.	29	.
O=C(O)CCCCCn1c(SCC(=O)c2ccc(O)c(O)c2)nc2ccsc2c1=O	.	.	47	.
CN(Cc1ccco1)c1ncnc2ccc(-c3ccoc3)cc12	.	39	/	.
CCc1ccc(NC(=O)NNC(=O)c2ccc3ccccc3c2O)cc1	.	/	29	.
O=C(CCN1CCN(S(=O)(=O)c2cccc([N+](=O)[O-])c2)CC1)Nc1ccccc1F	.	.	.	.

Assay outcomes: PubChem, several laboratories
